24 compounds from ChEMBL document CHEMBL1140779, “Trisubstituted 1,2,4-triazoles as ligands for the ghrelin receptor: on the significance of the orientation and substitution at position 3” (Bioorg Med Chem Lett, 2008) can be followed below.

Test [1] has as its target T1, Growth hormone secretagogue receptor type 1 (Homo sapiens, UniProt Q92847). As to the kind of experiment: Displacement of [125I]His9-ghrelin from human GHSR1a receptor expressed in LLC PK1 cells. The format is cell-based.
Test [2] has as its target T1, Growth hormone secretagogue receptor type 1. As to the kind of experiment: Agonist activity at human GHSR1a receptor expressed in CHO cells assessed as intracellular calcium mobilization at 10 uM relative to ghrelin. The format is functional, cell-based. An outline of the steps:
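Transiently electroporated hGHS-R1a CHO cells loaded with Fluo-4AM; compound at 10 µM, triplicate, at least 2 independent experiments; fluorescence rise (485/525 nm, 60 s read) compared with buffer-only basal; maximal output taken as that of 0.1 µM ghrelin.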
Background: A change in cytosolic calcium serves as a functional read-out for many receptors and channels.

Test [3] shares this target. As to the kind of experiment: Antagonist activity at human GHSR1a receptor expressed in CHO cells assessed as reduction of ghrelin-induced intracellular calcium mobilization. The format is functional, cell-based.
Test [4] has the same target. As to the kind of experiment: Agonist activity at human GHSR1a receptor expressed in CHO cells assessed as intracellular calcium mobilization. The format is functional, cell-based.
The target is the same in test [5]. As to the kind of experiment: Antagonist activity at human GHSR1a receptor expressed in CHO cells assessed as intracellular calcium mobilization.

T1 sequence (Q92847 whole entry): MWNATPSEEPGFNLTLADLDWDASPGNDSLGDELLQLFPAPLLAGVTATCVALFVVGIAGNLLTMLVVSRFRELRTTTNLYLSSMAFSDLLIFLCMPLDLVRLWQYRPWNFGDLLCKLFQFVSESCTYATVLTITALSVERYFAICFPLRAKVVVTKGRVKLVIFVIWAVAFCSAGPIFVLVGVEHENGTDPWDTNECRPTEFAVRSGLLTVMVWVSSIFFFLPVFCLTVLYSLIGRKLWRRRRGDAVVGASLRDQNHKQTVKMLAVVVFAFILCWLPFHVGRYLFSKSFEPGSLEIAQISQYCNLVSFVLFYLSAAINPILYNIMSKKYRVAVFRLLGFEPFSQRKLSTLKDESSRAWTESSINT

As a reminder, the IC50 is the concentration at which inhibition is half-maximal. Consider `COc1ccc(Cn2c(CCCc3ccccc3)nnc2[C@H](Cc2c[nH]c3ccccc23)NC(=O)C(C)(C)N)cc1`, for which the IC50 in test [1] is > 1000 nM. Besides, the Activity in test [2] is 17%.
For the compound `COc1ccc(Cn2c(CCc3c[nH]c4ccccc34)nnc2[C@@H](Cc2c[nH]c3ccccc23)NC(=O)C(C)(C)N)c(OC)c1`, the IC50 in test [3] was 620 nM. The Activity in test [2] was 0%.
Compound `COc1ccc(Cn2c(CCc3c[nH]c4ccccc34)nnc2[C@@H](Cc2ccccc2)NC(=O)C(C)(C)N)cc1` had an IC50 in test [1] of 200 nM. In test [2], the Activity was determined as 6%.
On to `COc1ccc(Cn2c(Cc3ccccc3)nnc2[C@H](Cc2c[nH]c3ccccc23)NC(=O)C(C)(C)N)c(OC)c1`, for which the IC50 in test [1] is > 1000 nM. In test [2], the Activity worked out at 11%.
With `COc1ccc(Cn2c(Cc3ccccc3)nnc2[C@@H](Cc2c[nH]c3ccccc23)NC(=O)C(C)(C)N)c(OC)c1`, the Activity in test [2] came to 0%.
`COc1ccc(Cn2c(CCc3c[nH]c4ccccc34)nnc2[C@H](Cc2c[nH]c3ccccc23)NC(=O)C(C)(C)N)cc1` had an IC50 in test [1] of 140 nM. Further, the Activity in test [2] was found to be 31%.
For `COc1ccc(Cn2c(CCc3ccccc3)nnc2[C@H](Cc2c[nH]c3ccccc23)NC(=O)C(C)(C)N)cc1` the same measures were > 1000 nM and 0%.
For `COc1ccc(Cn2c(CCc3c[nH]c4ccccc34)nnc2[C@@H](COCc2ccccc2)NC(=O)C(C)(C)N)cc1` the same measures were 800 nM and 0%.
For orientation: EC50 means the concentration giving half of the maximal effect. In test [1], `COc1ccc(Cn2c(CCc3c[nH]c4ccccc34)nnc2[C@H](Cc2c[nH]c3ccccc23)NC(=O)C2CCOCC2)cc1` displayed a half-inhibitory concentration (IC50) of 1300 nM. In addition, the Activity in test [2] turned out to be 0%. For the same compound, the EC50 in test [4] came out at 24 nM.
With `COc1ccc(Cn2c(CCCc3ccccc3)nnc2[C@@H](Cc2c[nH]c3ccccc23)NC(=O)C(C)(C)N)cc1`, in test [3], the IC50 was 600 nM. The Activity in test [2] amounted to 0%.
In turn, `COc1ccc(Cn2c(CCc3c[nH]c4ccccc34)nnc2[C@@H](CC(=O)OCc2ccccc2)NC(=O)C(C)(C)N)cc1` returned an IC50 in test [1] of 450 nM. In addition, the Activity in test [2] was found to be 5%.
For `COc1ccc(Cn2c(Cc3ccccc3)nnc2[C@@H](Cc2ccccc2)NC(=O)C(C)(C)N)cc1` the same measures were > 1000 nM and 6%.
The Kb is the affinity of an antagonist, worked out from how it opposes an agonist. Take `COc1ccc(Cn2c(CCc3c[nH]c4ccccc34)nnc2[C@H](Cc2c[nH]c3ccccc23)NC(=O)C(C)(C)N)c(OC)c1`: in test [3], the IC50 was 3200 nM and the antagonist equilibrium constant (Kb) is 69 nM. Also, the Activity in test [2] is 4%.
As to `COc1ccc(Cn2c(CCc3c[nH]c4ccccc34)nnc2[C@@H](Cc2c[nH]c3ccccc23)NC(=O)[C@@H]2CCCN2)cc1`, the antagonist dissociation constant (Kb) in test [5] turned out to be 6 nM.
Regarding `COc1ccc(Cn2c(CCc3c[nH]c4ccccc34)nnc2[C@H](Cc2c[nH]c3ccccc23)NC(=O)[C@@H]2CCCN2)cc1`, in test [1], the concentration for half-maximal inhibition (IC50) turned out to be 650 nM. Besides, in test [2], the Activity came out at 0%. For the same compound, the Kb in test [5] was found to be 440 nM.
`COc1ccc(Cn2c(CCc3ccccc3)nnc2[C@@H](Cc2c[nH]c3ccccc23)NC(=O)C(C)(C)N)c(OC)c1`: the half-maximal inhibitory concentration (IC50) in test [3] turned out to be 800 nM. Further, the Activity in test [2] is 0%.
`COc1ccc(Cn2c(CCc3ccccc3)nnc2[C@H](Cc2c[nH]c3ccccc23)NC(=O)C(C)(C)N)c(OC)c1`: in test [1], the IC50 turned out to be 450 nM. Besides, the Activity in test [2] came to 4%.
On to `COc1ccc(Cn2c(Cc3ccccc3)nnc2[C@@H](Cc2c[nH]c3ccccc23)NC(=O)C(C)(C)N)cc1`, for which, in test [3], the IC50 came to 870 nM and the antagonist dissociation constant (Kb) is 19 nM. The Activity in test [2] turned out to be 9%.
For `COc1ccc(Cn2c(CCc3ccccc3)nnc2[C@@H](Cc2c[nH]c3ccccc23)NC(=O)C(C)(C)N)cc1`, the IC50 in test [3] turned out to be 275 nM. In addition, the Activity in test [2] turned out to be 2%.
Consider `COc1ccc(Cn2c(CCc3c[nH]c4ccccc34)nnc2[C@@H](Cc2c[nH]c3ccccc23)NC(=O)C2CCOCC2)cc1`, for which the half-maximal inhibitory concentration (IC50) in test [1] was determined as 45 nM. Besides, the Activity in test [2] amounted to 2%. For the same compound, the EC50 in test [4] came to 24 nM.
As to `COc1ccc(Cn2c(CCc3c[nH]c4ccccc34)nnc2[C@@H](Cc2c[nH]c3ccccc23)NC(=O)C(C)(C)N)cc1`, the half-maximal inhibitory concentration (IC50) in test [3] worked out at 190 nM.
Turning to `COc1ccc(Cn2c(CCc3c[nH]c4ccccc34)nnc2[C@H](Cc2c[nH]c3ccccc23)NC(=O)C2CCNCC2)cc1`, the IC50 in test [1] is 7 nM. Besides, the Activity in test [2] stood at 100%. For the same compound, in test [4], the concentration for a half-maximal effect (EC50) is 32 nM.
In the case of `COc1ccc(Cn2c(CCc3c[nH]c4ccccc34)nnc2[C@@H](Cc2c[nH]c3ccccc23)NC(=O)c2ccccn2)cc1`, in test [1], the IC50 came out at 8 nM. The Activity in test [2] is 0%.
For `COc1ccc(Cn2c(Cc3ccccc3)nnc2[C@H](Cc2c[nH]c3ccccc23)NC(=O)C(C)(C)N)cc1`, in test [1], the IC50 was > 1000 nM. Also, the Activity in test [2] was found to be 5%.
